The source of these data is ChEMBL document CHEMBL1126744, “Synthesis and structure-activity relationships of phenyl-substituted benzylamine antimycotics: a novel benzylbenzylamine antifungal agent for systemic treatment” (1993).

SMILES strings stand for the structures. In brackets after ≈: the same amount, converted by molar mass.

The term MIC denotes the least concentration at which growth counts as inhibited. The term ED50 denotes the midpoint of the dose-response relation. Read a high ED50 as a need for a large dose.

In one experiment the test system is Trichophyton benhamiae. The experiment in a line: In vitro antifungal activity against Trichophyton mentagrophytes expressed as MIC (mg/L). Type of experiment: functional, Arthroderma benhamiae. An outline of the steps:
(§1)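 Fungi were grown on Kimmig agar (30 °C, 21 days) and harvested with a spatula. They were tested in glass tubes of Sabouraud's dextrose broth (pH 6.5) containing DMSO-dissolved compound serially diluted in medium. After 7 days at 30 °C, MIC was read as the lowest concentration with no macroscopically visible growth.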

The test system of experiment [1] is Candida albicans. The experiment in a line: In vitro antifungal activity against Candida albicans delta124 expressed as MIC (mg/L). In kind it is functional. An outline of the steps: (§2)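 Tube broth dilution in malt extract broth (pH 4.8). Blastospores came from yeast nitrogen base cultures shaken at 37 °C for about 30 h. Compounds in DMSO were serially diluted in the broth. After 48 h at 30 °C, MIC was taken as the lowest concentration without macroscopically detectable growth.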

Another experiment relates to Sporothrix schenckii. The experiment can be described thus: In vitro antifungal activity against Sporothrix schenck ii expressed as MIC (mg/L). Type of experiment: functional. An outline of the steps:
as §1

Another experiment has as its system Aspergillus fumigatus. The experiment can be described thus: In vitro antifungal activity against Aspergillus fumigatus expressed as MIC (mg/L). Type of experiment: functional. The procedure, abridged: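 Broth dilution in glass tubes with Sabouraud's dextrose broth (pH 6.5). Inoculum was filamentous growth scraped from Kimmig agar cultures (30 °C, 21 days). Compounds were dissolved in DMSO and serially diluted in medium. Tubes were incubated 72 h at 30 °C. MIC is the lowest concentration with no macroscopically visible growth.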

Experiment [2] relates to Candida albicans. The experiment in a line: In vitro antifungal activity against Candida albicans delta9 expressed as MIC (mg/L). In kind it is functional. The procedure, abridged:
as §2

The subject of another experiment is Candida parapsilosis. The experiment in a line: In vitro antifungal activity against Candida parapsilosis delta39 expressed as MIC (mg/L). Type of experiment: functional. Particulars: Lodderomyces parapsilosis. The procedure, abridged: as §2
The subject of another experiment is Microsporum canis. The experiment can be described thus: In vitro antifungal activity against Microsporum canis expressed as MIC (mg/L). In kind it is functional. An outline of the steps:
as §1

Experiment [3] deals with Cavia porcellus. The experiment in a line: Percent mycological cure in guinea pig skin candidosis model (topical treatment twice daily for 5 days starting 3 days after inoculation) using 2% solution (ED50=1.32%). Type of experiment: functional.
In experiment [4] the test system is Cavia porcellus. The experiment in a line: In vivo inhibition in guinea pig trichophytosis model. Type of experiment: functional.
Experiment [5] concerns Cavia porcellus. The experiment in a line: Percent mycological cure at a dose of 8 mg/kg per day in guinea pig trichophytosis model (treatment once daily for 9 days starting on the day of inoculation). Type of experiment: functional.

As to `C=C(c1ccccc1)c1ccc(CN(C)Cc2cccc3ccccc23)cc1`, the MIC with Trichophyton benhamiae was 0.01 µg/mL (≈ 0.0275 µM); against Candida albicans [1], > 200 µg/mL; against Sporothrix schenckii it was 1.56 µg/mL (≈ 4.29 µM); in the experiment with Aspergillus fumigatus, > 200 µg/mL; in the experiment with Candida albicans [2], > 200 µg/mL; against Candida parapsilosis, 0.8 µg/mL (≈ 2.2 µM). Also, the MIC in the experiment on Microsporum canis came to 0.01 µg/mL (≈ 0.0275 µM).
As for `CCN(c1ccccc1)c1ccc(CN(C)Cc2cccc3ccccc23)cc1`, the MIC against Trichophyton benhamiae is 0.006 µg/mL (≈ 0.0158 µM); in the experiment with Candida albicans [1] it was > 200 µg/mL; against Sporothrix schenckii, 3.13 µg/mL (≈ 8.23 µM); with Aspergillus fumigatus it was > 200 µg/mL; in the experiment on Candida albicans [2] it was > 200 µg/mL; in the experiment with Candida parapsilosis it was 3.13 µg/mL (≈ 8.23 µM). Moreover, the minimal inhibitory concentration (MIC) against Microsporum canis came to 0.006 µg/mL (≈ 0.0158 µM).
With `CN(Cc1ccc(-c2ccccc2)cc1)Cc1cccc2ccccc12`, the minimum inhibitory concentration (MIC) is 10 µg/mL (≈ 29.6 µM) in the experiment on Trichophyton benhamiae; > 200 µg/mL in the experiment on Candida albicans [1]; > 200 µg/mL in the experiment with Sporothrix schenckii; > 200 µg/mL in the experiment with Aspergillus fumigatus; > 200 µg/mL against Candida albicans [2]; > 200 µg/mL in the experiment with Candida parapsilosis. The MIC against Microsporum canis was > 200 µg/mL.
For the compound `CN(Cc1ccc(C(C)(C)c2ccccc2)cc1)Cc1cccc2ccsc12`, the MIC worked out at 0.003 µg/mL (≈ 0.00778 µM) against Trichophyton benhamiae; 0.8 µg/mL (≈ 2.07 µM) in the experiment on Candida albicans [1]; 0.2 µg/mL (≈ 0.519 µM) in the experiment on Sporothrix schenckii; 0.1 µg/mL (≈ 0.259 µM) in the experiment with Aspergillus fumigatus; 0.4 µg/mL (≈ 1.04 µM) in the experiment with Candida albicans [2]; 0.05 µg/mL (≈ 0.13 µM) with Candida parapsilosis. In the experiment on Microsporum canis, the lowest concentration to inhibit growth (MIC) was 0.003 µg/mL (≈ 0.00778 µM).
For `CN(Cc1ccc(Oc2ccccc2)cc1)Cc1cccc2ccccc12`, the minimum inhibitory concentration (MIC) in the experiment with Trichophyton benhamiae is 0.4 µg/mL (≈ 1.13 µM); in the experiment on Candida albicans [1], > 200 µg/mL; against Sporothrix schenckii it was > 200 µg/mL; in the experiment with Aspergillus fumigatus, > 200 µg/mL; with Candida albicans [2], > 200 µg/mL; with Candida parapsilosis, > 200 µg/mL. In the experiment on Microsporum canis, the MIC was found to be 0.8 µg/mL (≈ 2.26 µM).
Turning to `CN(Cc1ccc(C2(c3ccccc3)CC2)cc1)Cc1cccc2ccccc12`, the MIC against Trichophyton benhamiae turned out to be 0.006 µg/mL (≈ 0.0159 µM); with Candida albicans [1], 3.13 µg/mL (≈ 8.29 µM); in the experiment with Sporothrix schenckii, 0.1 µg/mL (≈ 0.265 µM); in the experiment on Aspergillus fumigatus, 1.56 µg/mL (≈ 4.13 µM); with Candida albicans [2], 1.56 µg/mL (≈ 4.13 µM); against Candida parapsilosis it was 0.1 µg/mL (≈ 0.265 µM). The MIC against Microsporum canis came out at 0.003 µg/mL (≈ 0.00795 µM).
With `CN(Cc1ccc(C(=O)c2ccccc2)cc1)Cc1cccc2ccccc12`, the MIC was 0.05 µg/mL (≈ 0.137 µM) against Trichophyton benhamiae; > 200 µg/mL in the experiment on Candida albicans [1]; > 200 µg/mL with Sporothrix schenckii; > 200 µg/mL in the experiment with Aspergillus fumigatus; > 200 µg/mL in the experiment on Candida albicans [2]; 50 µg/mL (≈ 137 µM) against Candida parapsilosis. In the experiment on Microsporum canis, this compound gave an MIC of 0.1 µg/mL (≈ 0.274 µM).
In the case of `CN(Cc1ccc(C(C)(C)c2ccccc2)cc1)Cc1cccc2c(Cl)csc12`, the minimum inhibitory concentration (MIC) is 0.02 µg/mL (≈ 0.0476 µM) with Trichophyton benhamiae; 1.56 µg/mL (≈ 3.71 µM) in the experiment with Candida albicans [1]; 0.8 µg/mL (≈ 1.9 µM) against Sporothrix schenckii; 0.2 µg/mL (≈ 0.476 µM) against Aspergillus fumigatus; 1.56 µg/mL (≈ 3.71 µM) against Candida albicans [2]; 0.1 µg/mL (≈ 0.238 µM) with Candida parapsilosis. In the experiment with Microsporum canis, this compound yielded a minimal inhibitory concentration (MIC) of 0.02 µg/mL (≈ 0.0476 µM).
In the case of `CC(=O)N(c1ccccc1)c1ccc(CN(C)Cc2cccc3ccccc23)cc1`, the MIC against Trichophyton benhamiae was 0.8 µg/mL (≈ 2.03 µM); against Candida albicans [1] it was > 200 µg/mL; in the experiment on Sporothrix schenckii, > 200 µg/mL; against Aspergillus fumigatus it was > 200 µg/mL; against Candida albicans [2], > 200 µg/mL; in the experiment on Candida parapsilosis it was > 200 µg/mL. The same compound yielded a minimum inhibitory concentration (MIC) in the experiment on Microsporum canis of 3.13 µg/mL (≈ 7.93 µM).
As to `Cc1ccc(C(C)(C)c2ccc(CN(C)Cc3cccc4ccccc34)cc2)cc1`, the minimal inhibitory concentration (MIC) against Trichophyton benhamiae came to 0.1 µg/mL (≈ 0.254 µM); against Candida albicans [1], 6.25 µg/mL (≈ 15.9 µM); in the experiment with Sporothrix schenckii, 0.4 µg/mL (≈ 1.02 µM); in the experiment on Aspergillus fumigatus, 12.5 µg/mL (≈ 31.8 µM); with Candida albicans [2], 6.25 µg/mL (≈ 15.9 µM); in the experiment with Candida parapsilosis it was 0.1 µg/mL (≈ 0.254 µM). This compound also gave a minimal inhibitory concentration (MIC) in the experiment with Microsporum canis of 0.1 µg/mL (≈ 0.254 µM).
As for `CN(Cc1ccc(/C=C/c2ccccc2)cc1)Cc1cccc2ccccc12`, the MIC is 0.1 µg/mL (≈ 0.275 µM) with Trichophyton benhamiae; > 200 µg/mL against Candida albicans [1]; > 200 µg/mL with Sporothrix schenckii; > 200 µg/mL against Aspergillus fumigatus; > 200 µg/mL in the experiment on Candida albicans [2]; > 200 µg/mL with Candida parapsilosis. This compound came in with an MIC with Microsporum canis of 0.01 µg/mL (≈ 0.0275 µM).
Take `CN(Cc1ccc(Cc2ccccc2)cc1)Cc1cccc2ccccc12`: the MIC against Trichophyton benhamiae was 0.05 µg/mL (≈ 0.142 µM); against Candida albicans [1], > 100 µg/mL; against Sporothrix schenckii, 1.56 µg/mL (≈ 4.44 µM); in the experiment with Aspergillus fumigatus, > 100 µg/mL; against Candida albicans [2], 50 µg/mL (≈ 142 µM); with Candida parapsilosis it was 6.25 µg/mL (≈ 17.8 µM). In addition, the minimal inhibitory concentration (MIC) in the experiment with Microsporum canis turned out to be 0.05 µg/mL (≈ 0.142 µM).
For the compound `CN(Cc1ccc(C(C)(C)c2ccccc2)cc1)Cc1cccc2ccccc12`, the MIC worked out at 0.006 µg/mL (≈ 0.0158 µM) against Trichophyton benhamiae; 1.56 µg/mL (≈ 4.11 µM) in the experiment with Candida albicans [1]; 0.2 µg/mL (≈ 0.527 µM) in the experiment on Sporothrix schenckii; 0.1 µg/mL (≈ 0.263 µM) in the experiment on Aspergillus fumigatus; 0.8 µg/mL (≈ 2.11 µM) with Candida albicans [2]; 0.1 µg/mL (≈ 0.263 µM) against Candida parapsilosis. Further, the MIC with Microsporum canis was 0.003 µg/mL (≈ 0.0079 µM). Moreover, the Cure in the experiment with Cavia porcellus [3] turned out to be 90%; in the experiment with Cavia porcellus [5], 100%. Also, it took a dose of 4.6 mg/kg/day to reach the 50% effect level with Cavia porcellus [4] (ED50).
Turning to `CN(Cc1ccc(Nc2ccccc2)cc1)Cc1cccc2ccccc12`, the MIC was > 100 µg/mL with Trichophyton benhamiae; > 200 µg/mL against Candida albicans [1]; > 200 µg/mL against Sporothrix schenckii; > 200 µg/mL against Aspergillus fumigatus; > 200 µg/mL against Candida albicans [2]; > 200 µg/mL with Candida parapsilosis. In the experiment with Microsporum canis, the MIC is > 100 µg/mL.
On to `CN(Cc1ccc(C(C)(C)C)cc1)Cc1cccc2ccccc12` [BUTENAFINE], for which the MIC was determined as 0.006 µg/mL (≈ 0.0189 µM) against Trichophyton benhamiae; 25 µg/mL (≈ 78.7 µM) against Candida albicans [1]; 0.2 µg/mL (≈ 0.63 µM) against Sporothrix schenckii; 0.4 µg/mL (≈ 1.26 µM) in the experiment with Aspergillus fumigatus; 12.5 µg/mL (≈ 39.4 µM) in the experiment with Candida albicans [2]; 0.8 µg/mL (≈ 2.52 µM) against Candida parapsilosis. In the experiment on Microsporum canis, the lowest concentration to inhibit growth (MIC) was 0.01 µg/mL (≈ 0.0315 µM).
In the case of `COC1=CC(=O)C[C@@H](C)[C@]12Oc1c(Cl)c(OC)cc(OC)c1C2=O` [GRISEOFULVIN], the median effective dose (ED50) with Cavia porcellus [4] amounted to 40.7 mg/kg/day.
Regarding `CC(=O)N1CCN(c2ccc(OCC3COC(Cn4ccnc4)(c4ccc(Cl)cc4Cl)O3)cc2)CC1` (configuration not stated) [KETOCONAZOLE], the median effective dose (ED50) in the experiment with Cavia porcellus [4] is 50.8 mg/kg/day.
For the compound `CN(C/C=C/C#CC(C)(C)C)Cc1cccc2ccccc12` [TERBINAFINE], the minimum inhibitory concentration (MIC) against Trichophyton benhamiae is 0.003 µg/mL (≈ 0.0103 µM); in the experiment with Candida albicans [1], 25 µg/mL (≈ 85.8 µM); against Sporothrix schenckii, 0.4 µg/mL (≈ 1.37 µM); in the experiment on Aspergillus fumigatus it was 0.8 µg/mL (≈ 2.75 µM); in the experiment with Candida albicans [2], 6.25 µg/mL (≈ 21.4 µM); with Candida parapsilosis, 0.8 µg/mL (≈ 2.75 µM). In the experiment on Microsporum canis, this compound displayed an MIC of 0.006 µg/mL (≈ 0.0206 µM).
